Results pooled from the literature.
Each line is one published result; the experiments were not run side by side.
Target: 5-hydroxytryptamine receptor 2C (HTR2C, Homo sapiens, UniProt P28335)
One construct used (P28335 33-458): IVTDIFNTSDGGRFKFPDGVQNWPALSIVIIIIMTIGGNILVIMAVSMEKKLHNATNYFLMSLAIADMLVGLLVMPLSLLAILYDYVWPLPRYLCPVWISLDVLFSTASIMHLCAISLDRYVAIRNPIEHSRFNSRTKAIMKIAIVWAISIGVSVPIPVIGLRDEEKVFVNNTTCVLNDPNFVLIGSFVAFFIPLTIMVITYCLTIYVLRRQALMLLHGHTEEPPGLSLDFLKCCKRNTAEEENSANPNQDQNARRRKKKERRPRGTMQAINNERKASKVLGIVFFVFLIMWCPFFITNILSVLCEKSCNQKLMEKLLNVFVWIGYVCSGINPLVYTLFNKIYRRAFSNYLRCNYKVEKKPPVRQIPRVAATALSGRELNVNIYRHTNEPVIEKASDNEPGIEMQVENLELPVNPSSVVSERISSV

CCCCN1CCC(COC(=O)c2ccc(N)c(OCF)c2)CC1
Ki (cell-free assay, radioligand): > 10 µM

OC[C@@]12C[C@@H]1[C@@H](n1cnc3c(N[C@@H](C4CCC4)C4CC4)nc(I)nc31)[C@H](O)[C@@H]2O
Kb (calcium signal, antagonist): 0.148 µM

C#CCOCCOCCOc1ccc2c3c1C1CCCC1N3CCNC2 (racemic)
EC50 (calcium signal, agonist, fluorescence): 0.237 µM

Cc1nc2cc(OCCCCN3CCN(c4cccc(Cl)c4Cl)CC3)ccc2s1
Ki (cell-free assay, radioligand): 0.16 µM

COc1cc(OC)c(C(=O)CCCCN2CCC3(CC2)NC(=O)NC3=O)cc1NS(=O)(=O)c1ccc(C(F)(F)F)cc1
Ki (ligand displacement, radioligand): 0.00099 µM

O=C1c2ccccc2CCN1CCCCN1CCN(c2cccc(Cl)c2Cl)CC1
Ki (ligand displacement, radioligand): 0.354 µM

CC1Cc2ccccc2N1C(=O)NCCCCN(C)[C@@H]1Cc2cccc3[nH]c(=O)n(c23)C1 (mixture of isomers)
Ki (ligand displacement, radioligand): > 10 µM

Fc1ccc(CCCCN2CCN(c3ccccn3)CC2)cc1
Ki (ligand displacement, radioligand): > 10 µM

C#CCOCCOc1ccc2c3c1C1CCCC1N3CCNC2 (racemic)
EC50 (calcium signal, agonist, fluorescence): 0.0534 µM

CC(C)(C)c1cc(C(C)(C)CO)c(O)cc1NC(=O)c1c[nH]c2ccccc2c1=O
Ki (ligand displacement, radioligand): 1.55 µM

CN(CCCCNC(=O)c1cc2ccccc2[nH]1)[C@@H]1Cc2cccc3[nH]c(=O)n(c23)C1
Ki (ligand displacement, radioligand): 2.44 µM

CNc1nc2cc(OCCCCN3CCC(c4cccc(Cl)c4Cl)CC3)ccc2s1
Ki (cell-free assay, radioligand): 0.073 µM

CN(Cc1ccc(NC(=O)C2=Cc3cc(-c4ccc(OCCCF)cc4)ccc3CCC2)cc1)C1CCOCC1
Ki (ligand displacement, radioligand): 1.02 µM
